# Most compounds without a hit are left out; they make up all but 4% or so of the library.
# FN deposition inh: inhibitors of fibronectin matrix deposition, primary screen, AH1F cells, Alexa488-fibronectin fluorescence, plate reader; AID 743247, 2014; AH1F fibroblasts, overnight; 350,000 compounds, 0.086% hits; inhibition, % at 12.6 µM;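 active = mean inhibition across replicates of 30% or more, regardless of how many single replicates reach that level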;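 note: positive control wells lacked labelled fibronectin entirely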
#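 Schedule: 1 h cell adhesion before compound, then overnight fibronectin incubation; test system: AH1F fibroblast monolayer depositing Alexa488-labelled fibronectin into matrix; quantity: 10000 AH1F cells per well; probe or stimulus: fluorescent fibronectin at 24 nM final; signal: fluorescence, ex 485 nm, em 525 nm; evaluation: percent inhibition as loss of matrix-bound fibronectin fluorescence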
# rRNA inh HTS: reduced GFP signal of wild-type E. coli, primary screen, bacterial rRNA inhibitor project, GFP/RFP fluorescence, OD600, single point | E. coli WT GFP vs humanized-ribosome RFP mutants, 24 h; active compounds read low; DMSO median 0, no signal -100 | GFP signal change (wild-type ribosome), % (test concentration not listed) | 350,000 compounds, 1.6% hits;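 active = significant combined selectivity score with lowered wild-type GFP, culture density cut under 30%, mutant RFP and density less affected; inactive = any of these conditions unmet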
# E-sel inducer: E-selectin induction in HUVECs, primary screen, imaging, HUVEC, immunofluorescence imaging, single point; P16581; normalized: neutral wells 0, TNF-alpha wells 100; activation, % at 7.58 µM; 260,000 compounds, 0.37% hits; AID 686992, 2013;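 active = mean E-selectin-positive cell signal at least 10% of the positive control, reached in at least 60% of replicates, without over 20% cell loss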
# Target sequence (P16581 whole entry, looked up): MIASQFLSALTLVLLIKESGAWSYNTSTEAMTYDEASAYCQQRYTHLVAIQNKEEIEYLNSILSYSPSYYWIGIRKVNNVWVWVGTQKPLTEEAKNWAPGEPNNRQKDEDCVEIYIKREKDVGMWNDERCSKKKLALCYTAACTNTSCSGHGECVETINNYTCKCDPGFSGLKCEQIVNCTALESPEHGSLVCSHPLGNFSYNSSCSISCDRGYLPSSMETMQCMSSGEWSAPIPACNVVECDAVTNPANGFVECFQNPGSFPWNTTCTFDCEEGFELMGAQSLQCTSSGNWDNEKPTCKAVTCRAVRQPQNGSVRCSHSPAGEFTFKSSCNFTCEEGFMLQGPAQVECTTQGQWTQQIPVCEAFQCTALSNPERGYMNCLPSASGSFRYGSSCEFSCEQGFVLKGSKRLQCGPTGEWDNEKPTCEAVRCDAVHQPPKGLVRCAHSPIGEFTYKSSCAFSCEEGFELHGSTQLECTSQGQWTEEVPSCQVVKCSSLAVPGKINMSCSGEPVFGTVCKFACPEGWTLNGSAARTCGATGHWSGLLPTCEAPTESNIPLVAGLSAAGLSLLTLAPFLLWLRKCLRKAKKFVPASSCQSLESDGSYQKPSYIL
#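 Test system – human umbilical vein endothelial cells (HUVEC), E-selectin induction · Input – 3,000 HUVEC seeded per well · Buffer or medium – EGM-2, gelatin · Compound dosing – single-point compound dose · Detection – immunofluorescence imaging · Measure – percent E-selectin-positive cells · Controls – TNF-alpha high, DMSO low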
# C2C12 statin: suppressors of statin myotoxicity in C2C12 myotubes, primary screen, cell-based, single point, plate reader | C2C12 myotubes + simvastatin, ATP luminescence, 48 h; scaled: DMSO 0, geranylgeraniol control 100 | AID 602340, 2012 | 330,000 compounds, 0.78% hits | rescue of ATP level, % at 7.49 µM;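 active = mean ATP rescue above about 67%, or every replicate alone reaching that limit, limit read from the data, passing the limit was not always enough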;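 note: myotubes were challenged with 10 µM simvastatin during compound exposure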
# FGF22 binding: binders of human FGF22 protein, primary screen, FGF22 synaptogenesis inhibitor project, biophysical, thermal shift, single point. 340,000 compounds, 1.5% hits. recombinant FGF22 thermal shift, SYPRO orange fluorescence; percent of sucrose octasulfate shift, DMSO zero. Fibroblast growth factor 22 (Homo sapiens), Q9HCT0. activity (Tm shift, normalised), % at 9.99 µM;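 active = mean Tm shift, scaled 0 neutral to 100 positive control, at about 1.3% or above, every replicate too, limit read from the data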
# SIRT5 inh: SIRT5 desuccinylase inhibitors, primary screen, biochemical, fluorescence imaging, single point, set 5; NAD-dependent protein deacylase sirtuin-5, mitochondrial (Homo sapiens), Q9NXA8; Purified SirT5, succinyl-peptide AMC, trypsin-coupled fluorescence; inhibition, % at 15 µM; 330,000 compounds, 1.1% hits; AID 652115, 2013; in the data active = inhibition above about 15%
# An asterisk follows results filed as active; nt = no result shown; ! = not confirmed by another sample.
SMILES,FN deposition inh,rRNA inh HTS,E-sel inducer,C2C12 statin,FGF22 binding,SIRT5 inh
COc1ccc(S(=O)(=O)N(C)C[C@H]2Oc3ccc(NC(=O)Nc4c(C)noc4C)cc3C(=O)N([C@H](C)CO)C[C@@H]2C)cc1,0,5,55*!,21,0,-11
COc1ccccc1CN1[C@H](CO)[C@@H]2c3ccccc3N(C(=O)C3CC3)C[C@@H]21,2,3,0,11,0,1
COc1ccc(S(=O)(=O)Nc2ccc3c(c2)C(=O)N([C@@H](C)CO)C[C@@H](C)[C@H](CN(C)Cc2ccc(C(F)(F)F)cc2)OCCCC[C@H](C)O3)cc1,3,2,0,nt,0,7
COC1CCN(C(=O)CC2C(=O)NCCN2CC2CCCCC2)CC1 (centres undefined),nt,22,nt,nt,43*,1
Nn1c(SCC(=O)Nc2ccc(S(=O)(=O)N3CCCC3)cc2)nnc1C(F)(F)F,nt,nt,nt,107*,nt,nt
COc1ccc(C)cc1NS(=O)(=O)c1ccc2c(c1)CCN2C(C)=O,-3,2,0,16,0,1
Cc1ccc(C(=O)NNC(=O)CSc2nnc(CNc3ccc(F)cc3)n2C)cc1,-2,0,236*,nt,nt,1
CCOC(=O)c1c(C)nc(C)c(C(=O)OCC)c1-c1ccccc1,nt,-41*,nt,nt,0,4
O=C(COc1ccc2ccccc2c1Br)N1CCCC1,1,-26*,nt,nt,0,3
COc1ccc(O)c(C(=O)c2cc(C#N)c(=O)n(CCN3CCOCC3)c2)c1,nt,nt,nt,10,nt,nt
Cc1ccc(S(=O)(=O)N[C@@H]2CC[C@@H](CC(=O)N3CCN(c4ccccc4)CC3)O[C@@H]2CO)cc1,nt,-2,-2,-1,0,24*
Cc1nc2nc(SCC(=O)O)nn2c(C)c1Cc1ccccc1Cl,-11,5,-1,nt,43*,1
Cc1ccc(-c2csc(NCCn3c(-c4ccncc4)nc4cc(C(F)(F)F)ccc43)n2)cc1,-4,10,0,-11,0,17*
CC(C)CC#Cc1ccc2c(c1)O[C@@H](CN(C)C(=O)C1CCCCC1)[C@@H](C)CN([C@H](C)CO)S2(=O)=O,-7,3,-1,19,0,22*
COc1ccc(CCNC(=O)c2ccc(CSc3ccccc3)o2)cc1,nt,-37*,nt,nt,0,0
Cc1nc2nc(C)c(C)nc2nc1C,-3,12,1,1,43*,nt
C[C@@H]1CN([C@@H](C)CO)C(=O)c2cc(NC(=O)Nc3ccc(F)cc3)ccc2O[C@@H](C)CCCCO[C@@H]1CN(C)C(=O)C1CCCCC1,nt,0,0,nt,0,7
CCCC#Cc1ccc2c(c1)O[C@@H](CN(C)S(=O)(=O)c1cccc(F)c1)[C@@H](C)CN([C@@H](C)CO)S2(=O)=O,nt,-3,0,-14,0,-2
CCOc1ccc(S(=O)(=O)Nc2cccc(C)c2)c2cccnc12,-2,5,0,nt,43*,18*
CCOc1cc(/C=N\Nc2ccc([N+](=O)[O-])cc2)ccc1OCC(=O)Nc1ccc(C)c(C)c1,nt,nt,nt,103*,nt,nt
O=C(C[C@H]1CC[C@H]2[C@@H](COC[C@@H](O)CN2Cc2nccs2)O1)NCc1ccc(Oc2ccccc2)cc1,1,0,0,43,0,-3
Cc1ccsc1CN(C)Cc1nc(C2CC2)no1,0,1,513*,nt,0,2
c1cc(-c2ccc(C3[C@H]4CNC[C@@H]3N4CC3CCCC3)cc2)ccn1 (some centres undefined),0,1,0,nt,nt,1
O=C(N/N=C1/CCCc2ccccc21)c1cc([N+](=O)[O-])cc([N+](=O)[O-])c1,-20,3,8,nt,43*,1
